# An excerpt weighted towards active compounds, which were near 2.4% of everything screened.
# SENP1 FRET inh: human SENP1 catalytic domain inhibitors, primary screen, biochemical, FRET, uHTS | recombinant SENP1 catalytic domain, CyPet-SUMO1-YPet FRET cleavage | inhibition, % at 10 µM | actives 0.21% (n = 360,000) | Sentrin-specific protease 1 (Homo sapiens), Q9P0U3;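 active = inhibition at least 30% at 10 µM, raw YFP signal under a set limit, fluorescence ratio 0.5 to 1.5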;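 note: 0% = enzyme with DMSO and 100% = no enzyme wells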
# Target sequence (Q9P0U3 419-644 limits assumed): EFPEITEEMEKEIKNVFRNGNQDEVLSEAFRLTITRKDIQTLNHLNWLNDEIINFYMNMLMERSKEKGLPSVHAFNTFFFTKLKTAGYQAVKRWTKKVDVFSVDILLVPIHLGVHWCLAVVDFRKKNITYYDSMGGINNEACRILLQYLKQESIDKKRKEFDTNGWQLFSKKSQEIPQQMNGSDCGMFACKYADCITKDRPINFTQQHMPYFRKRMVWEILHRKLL
#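 Material: hSENP1 catalytic domain, recombinant; medium: Tris pH 8 with BME, BSA, NP40 and catalase; compound: single concentration of 10 µM compound, 0.5% DMSO final; technique: FRET read of cyan and yellow fluorescence; timing: 50 min enzyme reaction, room temperature, light-protected; reagent: SFCypet-SUMO1-SFYpet substrate at 25 nM; control set: no-enzyme low, enzyme-DMSO high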
# MT1-MMP act inh: blockers of MT1-MMP proenzyme processing, primary screen, HT1080 RFP-PRO-GFP cells, GFP/RFP fluorescence; Matrix metalloproteinase-14 (Homo sapiens), P50281; GFP/RFP ratio fluorescence, overnight; percent of plate control window, DMSO zero; GFP/RFP ratio change, % at 20 µM; actives 0.061% (n = 360,000); AID 651647, 2012;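 active = GFP/RFP ratio change of at least 30% with cell ATP level not reduced by more than half and red fluorescence within 50% of control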
#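 Read-out: GFP/RFP fluorescence ratio; Test system: RFP-PRO-GFP reporter HT1080 cells; Compound dosing: single-point 20 µM compound, 1% DMSO; Times: overnight compound exposure at 37 °C.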
# DAGLB inh: DAGLB lipase inhibitors, primary screen, biochemical, fluorescence, HTS; Diacylglycerol lipase-beta (Homo sapiens), Q8NCG7; HEK293T DAGLB membrane lysate, EnzChek fluorogenic substrate; inhibition, % at 5.17 µM; actives 0.059% (n = 340,000); AID 504411, 2011; in the data active = inhibition above about 34%;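 note: 0% = enzyme with vehicle and 100% = wells lacking enzyme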
# beta cell repl: inducers of MIN6 beta-cell proliferation, primary screen, ATP luminescence, uHTS; MIN6 cells proliferation, ATPlite luminescence, 48 h; cells starved in 0.2% serum; 100% = growth in 10% serum; proliferation, % at 10 µM; actives 0.29% (n = 330,000); AID 2380, 2010;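 active = compounds whose signal lies at least 3.5 SD above the mean of all wells on their plate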;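 note: 0% = DMSO-treated cells in low-serum medium and 100% = 10% serum control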
# Myeloid diff 2: induction of myeloid progenitor differentiation, primary screen, cell-based, flow cytometry, MLPCN library | ER-HoxA9 myeloid progenitors, lysozyme-GFP differentiation | calls only at 10 µM | actives 1% (n = 360,000) | AID 624256, 2012;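 active = normalized GFP-positive differentiation at or above the plate's own cutoff, the solvent-only control mean plus 3 SD; inconclusive = no clear call, values can overlap the other calls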;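 note: cells exposed to compound for four days before flow analysis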
# CendR NRP1 mod: modulators of CendR peptide binding to NRP-1, primary screen, biochemical, fluorescence polarization, uHTS; Neuropilin-1 (Homo sapiens), O14786; FAM-RPARPAR peptide binding to NRP-1; inhibition, % at 25 µM; actives 0.85% (n = 360,000);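 active = inhibition or corrected inhibition above about 18%, plus a signal ratio from 0.5 to 1.5, limit read from the data, passing the limit was not always enough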
# * hit, by the source's call; i = inactive; ? = inconclusive; . = not tested or not shown; + = active, no number; ! = repeats disagree.
SMILES,SENP1 FRET inh,MT1-MMP act inh,DAGLB inh,beta cell repl,Myeloid diff 2,CendR NRP1 mod
O=C(O)c1cc2nc(-c3cccs3)cc(C(F)(F)F)n2n1,-37.8,5.9,-1.5,-2.1,i,29.4*
c1ccc(CNc2ncnc3sc4c(c23)CCCC4)nc1,1.4,0.3,-2.7,-0.1,i,1.6
O=C(Nc1ccnn1C1CCN(C/C=C/c2ccccc2)CC1)c1ccccc1Cl,0.9,0.2,2.9,-2.6,i,10.6
Cc1cc(C)nc(SCC(=O)N/N=C/c2cccc([N+](=O)[O-])c2)n1,-1.5,-0.7,1.0,0.0,i,13.7
CCOC(=O)[C@H](O)[C@@H](O)c1cccc([C@H](O)[C@@H](O)C(=O)OCC)c1,1.6,11.9,-2.1,-6.8,i,24.4*
COc1ccc(N=C2SCC(=O)N2Cc2ccccc2)cc1,2.1,0.4,-4.6,-3.0,+,-9.2
O=C1Nc2ccccc2C12OCCO2,-2.0,-3.9,-1.0,-1.8,i,34.9*
COc1ccc(/C=N/NC(=O)c2cc(C(C)(C)C)[nH]n2)cc1COc1ccc(F)cc1F,-1.8,1.2,-6.8,-6.1,i,39.1*
Cn1c(=O)oc2cc(S(=O)(=O)N3CCN(c4ccccc4)CC3)ccc21,29.1,-30.8,-1.6,-2.9,+,-71.3
CCOc1ccc(OCC)c(NC(=O)C2CCN(S(=O)(=O)c3cnc[nH]3)CC2)c1,1.6,13.2,-2.1,1.8,i,21.1*
Cc1cccc(-n2ncc3c2CCCC3NC(=O)c2ccc[n+]([O-])c2)c1C (stereo unspecified),1.2,1.5,-2.3,0.2,i,13.0
Cc1cc(NCCCN2CCOCC2)n2nc(C)c(-c3ccccc3)c2n1,1.1,-0.3,0.8,-3.3,+,20.6
O=C(NC(c1ccc(F)cc1)c1ccc2ccccc2n1)C1CCN(CCOc2ccc(F)cc2)CC1 (stereo unspecified),-9.7,-0.8,.,.,+,-2.9
COc1ccccc1N/C=C/c1onc(C)c1[N+](=O)[O-],-23.9,-69.0,11.4,-3.7,i,-96.8
Cc1cc(C)cc(OCC(=O)OC(C)C(=O)Nc2c(C)n(C)n(-c3ccccc3)c2=O)c1 (stereo unspecified),3.3,5.8,4.2,-4.2,i,7.0
COc1ccc(/C=c2\s/c(=C/C(=O)c3ccc(C)cc3)[nH]c2=O)c(OC)c1,-29.4,-82.2,-7.2,0.0,+,129.6
O=c1[nH]c2ccccc2nc1/C=C/c1ccccc1,-21.0,-16.0,-1.6,-3.9,i,-14.6
CCC(C)Nc1nc2ccccc2n2c(C)nnc12 (stereo unspecified),0.0,9.4,-0.4,-0.1,i,8.6
CN(C)CCCN(C(=O)c1cccs1)c1nc(-c2ccccc2)cs1,-0.9,-1.8,0.8,-4.3,+,5.3
Cn1c(=O)c2ncn(CC(=O)Nc3ccc4c5c(cccc35)CC4)c2n(C)c1=O,12.7,-20.7,-2.2,-0.7,+,-32.4
COc1cc(OC)cc(-c2ncc3ccccn23)c1,3.9,-4.6,2.1,1.7,i,0.7
COc1ccc(-n2c(C)cc(/C=C3\SC(=S)NC3=O)c2C)cc1,-23.9,-21.3,9.0,-3.7,i,-72.8
CCS(=O)(=O)N1Cc2ccccc2CC1C(=O)NCCc1ccccc1 (stereo unspecified),-8.2,1.4,1.6,-2.3,i,-6.9
CC1(C)CCC(=O)N2CC[C@H]3C[C@H](OC(=O)Nc4ccc5c(c4)OCO5)C[C@@H]1[C@H]32,-0.4,-11.9,0.0,11.2,i,19.9*
O=C1NC[C@H](CCCCN2C[C@H](Cc3ccccc3)N(CCc3ccc(O)cc3)C(=O)C2=O)N(CCc2ccc(O)cc2)C1=O,-0.3,-3.0,.,.,i,1.1
SMILES,SENP1 FRET inh,MT1-MMP act inh,DAGLB inh,beta cell repl,Myeloid diff 2,CendR NRP1 mod
CC(C)(CO)Cc1cc(C(C)(C)C)c(O)c(C(C)(C)C)c1,1.3,-0.5,-2.6,0.8,i,17.0*
NC(=O)C(=O)NN=C1CCC(c2ccccc2)CC1 (stereo unspecified),2.1,-0.5,-0.2,-2.2,i,-10.4
CCOC(=O)C1=C(COC(=O)/C=C/c2ccccc2Cl)NC(=O)NC1C (stereo unspecified),1.0,2.6,0.0,-3.7,i,6.4
Nc1cc(=O)[nH]n1C1CCCC1,0.1,-0.8,-0.3,-1.0,i,19.6
CC1CCCCC1NS(=O)(=O)c1ccc(-n2cnnn2)cc1 (stereo unspecified),0.5,2.4,-2.1,-0.1,i,-9.2
COc1ccc(S(=O)(=O)N2CCCCCC2)cc1C(=O)OCC(=O)NC1CCS(=O)(=O)C1 (stereo unspecified),2.1,-6.0,0.7,-1.3,i,4.9
CCC(=O)N1CCCc2cc(S(=O)(=O)N3CCN(c4ccccc4F)CC3)ccc21,1.7,-0.4,-2.9,-6.5,+,-0.6
Nc1ccc(C(=O)NCC(=O)O)cc1,-0.1,3.2,-1.4,-0.3,+,-11.9
O=C(NCC1CCCO1)c1nn2c(C(F)(F)F)cc(-c3cc(Br)cs3)nc2c1Br (stereo unspecified),-23.9,-14.6,-0.9,0.0,i,35.0*
COC(=O)C1CCN(C(=O)/C(C)=C\c2ccccc2)CC1,0.4,1.6,0.9,-3.2,i,15.4
CCCCN(C(=O)CCNC(=O)NC12CC3CC(CC(C3)C1)C2)c1c(N)n(CCC)c(=O)[nH]c1=O,-3.2,-3.8,-0.3,-0.3,i,-2.7
Cc1ccc(S(=O)(=O)N2CCCN(C)c3nc4ccccc4nc32)cc1,-44.2,-23.3,-2.9,2.8,+,-73.3
N#Cc1cccc(-c2csc(C(O)c3ccc(F)cc3)n2)c1 (stereo unspecified),-0.8,5.1,.,.,i,-10.0
CCc1c2c(nc3ccc(OC(=O)N4CCC(N5CCCCC5)CC4)cc13)-c1cc3c(c(=O)n1C2)COC(=O)[C@]3(O)CC,43.5,-1.5,-0.6,-7.7,?,-3.5
